Bioassay records: PubChem BioAssay, Broad Institute
FN deposit inh – fibronectin deposition inhibition. AH1F fibroblasts, Alexa488-fibronectin deposition fluorescence, overnight. inhibition, % at 12.6 µM. 350,000 compounds, 0.086% hits. AID 743247;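 active = mean inhibition across replicates of 30% or more, regardless of how many single replicates reach that level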;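 also: positive control wells lacked labelled fibronectin entirely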
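material = AH1F fibroblast monolayer depositing Alexa488-labelled fibronectin into matrix | amount = 10000 AH1F cells/well | buffer or medium = DMEM plus 2% serum, read in PBS | incubation = 1 h cell adhesion before compound, then overnight fibronectin incubation | detection = fluorescence at 485 nm excitation, 525 nm emission | evaluation = percent inhibition as loss of matrix-bound fibronectin fluorescence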
PDI turbidity – PDI (human) enzyme inhibition; 350,000 compounds, 0.052% hits; inhibition, % at 10 µM; PDI insulin aggregation turbidity, A650, 90 min; P07237;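 active = mean inhibition across replicates of 30% or more, whatever share of single replicates reach that level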
SIRT5 block – sirtuin-5 (human) deacylase inhibition | AID 652115 | Q9NXA8 | inhibition, % at 15 µM | Purified SirT5, succinyl-peptide AMC, trypsin-coupled fluorescence | 330,000 compounds, 1.1% hits; in the data active = inhibition above about 15%
MLL AF4-AF9 inh – MLL-AF4/AF9 protein interaction inhibition; AID 651704; inhibition, % at 10 µM; AlphaScreen, biotin-AF4 peptide binding to FLAG-AF9; P42568; 350,000 compounds, 0.47% hits;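 active = every replicate reaching a set inhibition limit, whatever the replicate mean, cut at about 25% in these data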;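 also: 0% = plate neutral control median and 100% = total signal loss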
Target sequence (P42568 whole entry, looked up): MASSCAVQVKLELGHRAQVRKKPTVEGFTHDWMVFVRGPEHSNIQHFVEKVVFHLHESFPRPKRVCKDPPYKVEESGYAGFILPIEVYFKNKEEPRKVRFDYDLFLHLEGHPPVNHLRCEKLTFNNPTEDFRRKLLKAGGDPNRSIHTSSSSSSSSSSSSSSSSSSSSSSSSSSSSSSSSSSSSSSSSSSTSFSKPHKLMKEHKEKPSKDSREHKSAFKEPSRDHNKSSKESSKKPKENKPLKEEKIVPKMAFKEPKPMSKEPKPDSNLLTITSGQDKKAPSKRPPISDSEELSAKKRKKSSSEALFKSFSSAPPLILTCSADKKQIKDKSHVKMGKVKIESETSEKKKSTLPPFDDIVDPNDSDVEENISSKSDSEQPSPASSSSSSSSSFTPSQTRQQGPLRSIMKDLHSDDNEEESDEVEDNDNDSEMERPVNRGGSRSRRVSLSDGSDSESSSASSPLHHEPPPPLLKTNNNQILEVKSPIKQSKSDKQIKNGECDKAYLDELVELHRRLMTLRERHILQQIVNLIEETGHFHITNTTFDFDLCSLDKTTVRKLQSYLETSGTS
ERp5 block – inhibitors of human ERp5; Q15084; ERp5 insulin aggregation, absorbance 650 nm, 90 min; inhibition, % at 9.99 µM; 350,000 compounds, 0.05% hits; AID 651711;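 active = mean replicate inhibition above about 25%, with every replicate also reaching it, limit read from the data, passing the limit was not always enough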
Active calls of the source: *; x = not tested or not shown; ! = not active in a repeat. The list is not random: actives were taken first. Their share in the collection is about 1.3%.

SMILES	FN deposit inh	PDI turbidity	SIRT5 block	MLL AF4-AF9 inh	ERp5 block
CCN1CCN(c2cc(C)c3cc(NC(=S)NCc4cccs4)ccc3n2)CC1	8	2	-2	30*	9
COc1ccc(OC)c(C2=NOC(C(=O)N3CCN(c4ccccc4)CC3)C2)c1 (stereo unspecified)	1	x	-3	2	0
CO[C@H](CN(C)S(=O)(=O)c1cccc(Cl)c1)[C@H](C)CN([C@@H](C)CO)S(=O)(=O)c1ccc(Cl)cc1	-13	x	1	0	-4
Cc1nn(C)c2ncc(C(=O)c3cc(F)ccc3O)cc12	x	2	x	x	x
COc1cc2c(cc1O)[C@@H]1Cc3cc(O)c(OC)cc3[C@H](C2)N1C	3	0	x	x	1
O=[N+]([O-])c1ccc(N2CCN(c3ccc(F)cc3)CC2)cc1	-1	7	-2	-2	3
O=C(O)C(Cc1ccccc1)N1C(=O)/C(=C/C=C/c2ccco2)SC1=S (stereo unspecified)	3	13	45*	0	6
COc1ccc(-c2cc(C(=O)NC3CCCC3)no2)cc1	0	0	-1	1	2
COc1ccc(Cl)cc1-c1n[nH]c(=S)n1C1CCCCC1	12	12	x	x	x
Cc1ccc(S(=O)(=O)N2CCC(=O)N([C@H](COCc3cccc(Cl)c3)Cc3ccccc3)CC2)cc1	8	x	40*	-11	0
O=C(NCC1CCCO1)c1ccc2c(=O)n(CC3CCCO3)c(=S)[nH]c2c1 (stereo unspecified)	-2	-1	x	x	x
COc1ccc(S(=O)(=O)Nc2ccc3c(c2)CC(=O)N([C@@H](C)CO)C[C@H](C)[C@H](CN(C)Cc2ccc(C(F)(F)F)cc2)O3)cc1	-17	x	22*	0	-8
COc1cc(C2C(C#N)=C(N)Oc3c2ccc2ccccc32)ccc1OCC(=O)Nc1ccc(C)cc1 (stereo unspecified)	-3	-6	20*	-15	4
CCCCN(CC)CCCNC(=S)Nc1ccc2nc(N3CCN(C)CC3)cc(C)c2c1	13	5	-4	26*	5
O=S(=O)(c1ccccc1)N1CCCCN2[C@@H](CO)[C@H](c3ccc(C#CC4CCCC4)cc3)[C@@H]2C1	3	x	7	4	-2
C=CCN(CC=C)Cc1cc(=O)n2c(-c3ccccc3)csc2n1	-7	2	3	49*	-3
COC(=O)Nc1ccc(Cn2cc(C(F)(F)F)ccc2=O)cc1	5	-5	17*	-2	1
CN(C)CC/C=C1\c2ccccc2Sc2ccc(Cl)cc21	-3	-7	-4	24	2
CC(C(=O)Nc1cccc(S(=O)(=O)N2CCOCC2)c1)N1CCN(c2ccc(F)cc2)CC1 (stereo unspecified)	-8	0	16*	6	12
COc1ccc(NC(=O)N(C)C[C@H]2Oc3cc(C#CCC(C)C)ccc3S(=O)(=O)N([C@@H](C)CO)C[C@H]2C)cc1	x	x	26*	2	3
COc1ccc(N2CCN(C(=O)c3cc4cc(Cl)ccc4[nH]3)CC2)cc1	1	8	18*	0	4
O=C1C=CC(=O)N1Cc1ccccc1	-10	-5	-2	48*	-5
C=CCN=C(CC)C1=C(O)CCCC1=O	x	21	x	x	x
N#C/C(=C\c1ccc(C(=O)O)cc1)c1nc2sc3c(c2c(=O)[nH]1)CCCC3	-7	0	20*	-7	3
O=C(CN1CCOCC1)N[C@H]1CC[C@H](CCNC(=O)C2CCC2)O[C@H]1CO	-12	x	4	43*	1
Cc1cc(S(=O)(=O)Nc2ccc(C(=O)NCC3(N4CCCCC4)CCCCC3)cc2)ccc1F	0	2	21*	0	9
Cc1noc(C)c1NC(=O)N[C@@H]1CC[C@H](CCNC(=O)C2CC2)O[C@@H]1CO	-12	x	1	-1	3
O=C(C[C@@H]1CC[C@H](NS(=O)(=O)c2ccccc2)[C@@H](CO)O1)N1CCc2ccccc2C1	x	x	9	-5	5
